{"source": "ChEMBL document CHEMBL1132158", "about": "“4-[[2-(1-Methyl-2-pyrrolidinyl)ethyl]thio]phenol hydrochloride (SIB-1553A): a novel cognitive enhancer with selectivity for neuronal nicotinic acetylcholine receptors” (J Med Chem, 1999)", "format_in_all_cases": "functional", "key": {"[1]": {"species": "Rattus norvegicus", "assay": "In vitro efficacy to stimulate the release of [3H]dopamine from rat striatal slices", "outline": "(§1)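 Release of [3H]DA (striatum) or [3H]NE (hippocampus, prefrontal cortex) from rat brain slice preparations stimulated by test compound at 300 μM. […] Mean ± SD of 3–6 experiments.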"}, "[2]": {"species": "Rattus norvegicus", "assay": "In vitro efficacy to stimulate [3H]NE in rat hippocampus", "outline": "as §1"}, "[3]": {"species": "Rattus norvegicus", "assay": "In vitro efficacy to stimulate [3H]NE in rat prefrontal cortex membrane slice", "outline": "as §1"}, "[4]": {"tested_on": "Rattus norvegicus", "assay": "Acetylcholine release data in […] rats when compound was administered subcutaneously at dose of 40 mg/kg", "conditions": "route subcutaneous", "outline": "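In vivo acetylcholine release from hippocampus of freely moving Sprague–Dawley rats after subcutaneous dosing. […] Mean ± SEM of 2–6 independent experiments, compared against saline control by two-way repeated measures ANOVA with Student–Newman–Keuls post-hoc test.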"}, "[5]": {"tested_on": "Rattus norvegicus", "assay": "Acetylcholine release data in […] rats when compound was administered subcutaneously at dose of 40(mg/Kg)"}, "[6]": {"species": "Rattus norvegicus", "assay": "In vitro efficacy to stimulate [3H]-dopamine from brain slice preparations", "outline": "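Striatal brain slices stimulated with test compound at 300 μM; [3H]dopamine release measured. […] Mean ± SD of 3–6 experiments.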"}}, "data": [{"smiles": "CN1CCC[C@H]1c1cccnc1", "note": "[NICOTINE]", "values": [{"measurement": "Efficacy", "setting": "[1]", "result": 1}, {"measurement": "Efficacy", "setting": "[2]", "result": 1}, {"measurement": "Efficacy", "setting": "[3]", "result": 1}]}, {"smiles": "CN1CCCC1CCSc1ccc(O)cc1", "note": "(configuration not stated)", "values": [{"measurement": "Efficacy", "setting": "[1]", "result": 6.5}, {"measurement": "Efficacy", "setting": "[2]", "result": 0.2}, {"measurement": "Activity", "setting": "[4]", "result": 12}, {"measurement": "Efficacy", "setting": "[3]", "result": 0.6}]}, {"smiles": "CN1CCCC1CCSc1ccccc1", "note": "(configuration not stated)", "values": [{"measurement": "Activity", "setting": "[5]", "result": 0.6}, {"measurement": "Efficacy", "setting": "[6]", "result": 1.5}]}, {"smiles": "CN1CCC[C@@H]1CCSc1ccc(O)cc1", "values": [{"measurement": "Efficacy", "setting": "[1]", "result": 4.1}, {"measurement": "Efficacy", "setting": "[2]", "result": 0.2}, {"measurement": "Activity", "setting": "[4]", "result": 10}, {"measurement": "Efficacy", "setting": "[3]", "result": 0.3}]}, {"smiles": "CN1CCC[C@H]1CCSc1ccc(O)cc1", "values": [{"measurement": "Efficacy", "setting": "[1]", "result": 4.3}, {"measurement": "Efficacy", "setting": "[2]", "result": 0.3}, {"measurement": "Activity", "setting": "[4]", "result": 13}, {"measurement": "Efficacy", "setting": "[3]", "result": 0.35}]}]}
